Source: ChEMBL document CHEMBL4325831, “Novel Pyrrole-Imidazole Polyamide Hoechst Conjugate Suppresses Epstein-Barr Virus Replication and Virus-Positive Tumor Growth” (J Med Chem, 2018)
The source made the active and inactive calls. The rule behind the calls is not given here.

Assays:
[1] = tested on: Human gammaherpesvirus 4; assay: Inhibition of Epstein-Barr virus-induced human Daudi cell proliferation assessed reduction in cell viability at 10 uM measured at day 3 and day 6 post dose following media refreshment every 3 days trypan blue dye-based assay; format: functional, organism-based
Method in brief: (§1)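 5 × 10^5 cells in 2 mL medium with 10 μM polyamide. After 3 days an equal volume of fresh medium containing polyamide was added. Living cells counted by 0.4% trypan blue exclusion at days 3 and 6. Significance by one-way ANOVA.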

[2] = Inhibition of recombinant EBNA1 binding to biotin-labeled Epstein-Barr virus OriP hairpin DNA EBNA1 site 2 assessed as dissociation constant by SPR assay; design: species or system human gammaherpesvirus 4
[3] = tested on: Raji; assay: Inhibition of EBNA1 binding to Epstein-Barr virus OriP DNA in human Raji cells assessed as reduction in EBNA1 protein expression up to 20 uM after 24 hrs by Western blot analysis; format: cell-based; conditions: human gammaherpesvirus 4
Method in brief: (§2)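 Raji cells exposed 24 h to 0, 1, 2, 5, 10 or 20 μM. Cells lysed in nondenaturing buffer with protease inhibitors and run on 10% SDS-PAGE, then PVDF. Membranes probed overnight at 4 °C for EBNA1, EBNA2 and GAPDH, HRP secondary 1 h, chemiluminescent detection. At least triplicate.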

[4] = tested on: Human gammaherpesvirus 4; assay: Inhibition of Epstein-Barr virus-induced […] cell proliferation after 72 hrs by MTT assay; format: functional; conditions: human gammaherpesvirus 4, B-95-8, 72 h
Method in brief: (§3)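 Suspension cells seeded at 7 × 10^3 per well, adherent at 3 × 10^3 per well, in quadruplicate across a concentration series. Grown 72 h, then viability relative to control read by MTT. GI50 from sigmoidal dose–response fit; at least triplicate experiments. RPMI-based medium for suspension lines, high-glucose DMEM for MDA-MB-231, both with 10% FBS, 5% CO2, 37 °C.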

[5] = tested on: MOLT-4; assay: Cell growth inhibition of human MOLT4 cells after 72 hrs by MTT assay; format: functional; conditions: MOLT-4, 72 h; method in brief: as §3
[6] = tested on: Human gammaherpesvirus 4; assay: Inhibition of Epstein-Barr virus-induced human Daudi cell proliferation after 72 hrs by MTT assay; format: functional; conditions: human gammaherpesvirus 4, Daudi; method in brief: as §3
[7] = tested on: human gammaherpesvirus 4; assay: Inhibition of recombinant EBNA1 binding to biotin-labeled Epstein-Barr virus OriP hairpin DNA EBNA1 site 1 assessed as reduction in RU increase at 200 nM by SPR assay
Method in brief: (§4)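 SPR in HBS-EP (10 mM HEPES pH 7.4, 150 mM NaCl, 3 mM EDTA, 0.005% P20) at 25 °C. Biotin hairpin DNA (200 nM) captured at 700–900 RU on streptavidin. Polyamide (200 nM) injected at 25 μL/min for 4 min with no dissociation phase, then 100 nM recombinant EBNA1 for 3 min. Relative reduction in RU rise recorded.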

[8] = Inhibition of recombinant EBNA1 binding to biotin-labeled Epstein-Barr virus OriP hairpin DNA EBNA1 site 1 assessed as dissociation constant by SPR assay; design: species or system human gammaherpesvirus 4
[9] = tested on: human gammaherpesvirus 4; assay: Inhibition of recombinant EBNA1 binding to biotin-labeled Epstein-Barr virus OriP hairpin DNA EBNA1 site 2 assessed as reduction in RU increase at 200 nM by SPR assay; method in brief: as §4
[10] = tested on: Raji; assay: Inhibition of EBNA1 binding to Epstein-Barr virus OriP DNA in human Raji cells at 10 uM after 24 to 48 hrs by chIP assay; format: cell-based; conditions: human gammaherpesvirus 4
Method in brief: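 Raji cells with 10 μM polyamide, 8 × 10^6 harvested at 0, 24 and 48 h. Formaldehyde fixation, enzymatic chromatin ChIP; 2% input kept. IP overnight with 1 μg anti-EBNA1 or mouse IgG1, magnetic-bead capture. OriP detected by SYBR qPCR (95 °C 5 min; 40 cycles of 95 °C 15 s / 60 °C 60 s). ΔΔCt relative to input.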

[11] = Inhibition of recombinant EBNA1 binding to biotin-labeled Epstein-Barr virus OriP hairpin DNA EBNA1 site 1 mutant assessed as dissociation constant by SPR assay; design: species or system human gammaherpesvirus 4
Method in brief: (§5)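 SPR on a streptavidin-coated chip (about 16 000 RU) carrying biotinylated short hairpin DNA, loaded at 200 nM and immobilized to about 700–900 RU. Run in HBS-EP (10 mM HEPES pH 7.4, 150 mM NaCl, 3 mM EDTA, 0.005% P20) at 25 °C. Polyamides were diluted first in ultrapure water, then into a concentration gradient. ka and kd were fitted from sensorgrams.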

[12] = tested on: Raji; assay: Inhibition of EBNA1 binding to Epstein-Barr virus OriP DNA in human Raji cells assessed as reduction in EBNA2 protein expression up to 20 uM after 24 hrs by Western blot analysis; format: cell-based; conditions: human gammaherpesvirus 4; method in brief: as §2
[13] = tested on: MOLT-4; assay: Cell growth inhibition of human MOLT4 cells at 10 uM measured at day 3 and day 6 following media refreshment every 3 days by trypan blue dye-based assay; format: functional; method in brief: as §1
[14] = tested on: Jurkat; assay: Cell growth inhibition of human Jurkat cells after 72 hrs by MTT assay; format: functional; method in brief: as §3
[15] = tested on: Human gammaherpesvirus 4; assay: Inhibition of Epstein-Barr virus-induced human Raji cell proliferation assessed reduction in cell viability at 10 uM measured at day 3 and day 6 post dose following media refreshment every 3 days trypan blue dye-based assay; format: functional, organism-based; method in brief: as §1
[16] = tested on: Raji; assay: Inhibition of EBNA1 binding to Epstein-Barr virus OriP DNA in human Raji cells assessed as reduction in EBV copy number at 10 uM after 120 hrs by qRT-PCR analysis; format: cell-based; conditions: human gammaherpesvirus 4
Method in brief: (§6)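 Raji (5 × 10^5), B95-8 (5 × 10^5) or Daudi (1 × 10^6) cells cultured with 10 μM polyamide. Genomic DNA extracted at intervals (Raji every 24 h). SYBR real-time PCR in triplicate: 95 °C 5 min, then 40 cycles of 95 °C 10 s / 60 °C 30 s, followed by melt curve. EBV copies relative to cellular DNA by ΔΔCt.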

[17] = tested on: MDA-MB-231; assay: Cell growth inhibition of human MDA-MB-231 cells after 72 hrs by MTT assay; format: functional; conditions: MDA-MB-231, 72 h; method in brief: as §3
[18] = tested on: Human gammaherpesvirus 4; assay: Inhibition of Epstein-Barr virus-induced human Raji cell proliferation after 72 hrs by MTT assay; format: functional; conditions: human gammaherpesvirus 4, Raji; method in brief: as §3
[19] = Inhibition of recombinant EBNA1 binding to biotin-labeled Epstein-Barr virus OriP hairpin DNA EBNA1 site 2 mutant assessed as dissociation constant by SPR assay; design: species or system human gammaherpesvirus 4; method in brief: as §5
[20] = tested on: RPMI-8226; assay: Cell growth inhibition of human RPMI8226 cells after 72 hrs by MTT assay; format: functional; conditions: RPMI-8226, 72 h; method in brief: as §3
[21] = tested on: NALM-6; assay: Cell growth inhibition of human NALM6 cells after 72 hrs by MTT assay; format: functional; conditions: NALM-6, 72 h; method in brief: as §3
[22] = tested on: Human gammaherpesvirus 4; assay: Antiviral activity against Epstein-Barr virus positive human Raji cells xenografted in Balb/c mouse assessed as reduction in EBV DNA copy at 5 to 10 mg/kg, sc administered every 3 days for 25 days; format: functional, organism-based
Method in brief: (§7)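 Female Balb/c nude mice given 1 × 10^7 Raji cells sc in left flank (in 100 μL serum-free RPMI). Dosing began at tumor ~50 mm3 (L × W × 1/2W). Compound in 100 μL 5% DMSO/0.9% NaCl, injected sc around tumor every 3 days, eight injections; vehicle n = 6, treated groups n = 7. Tumor size and body weight taken before each injection. Tumor DNA analysed by real-time PCR for relative EBV copy number.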

[23] = Toxicity in Balb/c mouse infected with Epstein-Barr virus positive human Raji cells assessed as body weight loss at 5 to 10 mg/kg, sc administered every 3 days for 25 days and measured every 3 days before drug injection; format: organism-based; conditions: in vivo; method in brief: as §7
[24] = tested on: Human gammaherpesvirus 4; assay: Inhibition of Epstein-Barr virus-induced human Raji cell proliferation xenografted in Balb/c mouse assessed as reduction in tumor size at 10 mg/kg, sc administered every 3 days for 25 days and measured every 3 days before drug injection; format: functional, organism-based; method in brief: as §7
[25] = tested on: Daudi; assay: Inhibition of EBNA1 binding to Epstein-Barr virus OriP DNA in human Daudi cells assessed as reduction in EBV copy number at 10 uM after 120 hrs by qRT-PCR analysis; format: cell-based; conditions: human gammaherpesvirus 4; method in brief: as §6
[26] = tested on: human gammaherpesvirus 4; assay: Inhibition of EBNA1 binding to Epstein-Barr virus OriP DNA in […] cells assessed as reduction in EBV copy number at 10 uM after 120 hrs by qRT-PCR analysis; format: cell-based; method in brief: as §6
[27] = tested on: Human gammaherpesvirus 4; assay: Inhibition of Epstein-Barr virus-induced human Raji cell proliferation xenografted in Balb/c mouse assessed as reduction in tumor size at 5 mg/kg, sc administered every 3 days for 25 days and measured every 3 days before drug injection; format: functional, organism-based; method in brief: as §7

SMILES | inhibition [1] | Kd [2] [µM] | inhibition [3] | GI50 [4] [µM] | GI50 [5] [µM] | GI50 [6] [µM] | fold change (FC) [7] | Kd [8] [µM] | fold change (FC) [9] | inhibition [10] | Kd [11] [µM] | inhibition [12] | growth inhibition (GI) [13] | GI50 [14] [µM] | inhibition [15] | inhibition [16] | GI50 [17] [µM] | GI50 [18] [µM] | Kd [19] [µM] | GI50 [20] [µM] | also measured
CN(C)CCCNC(=O)c1cc(NC(=O)c2nc(NC(=O)c3cc(NC(=O)c4cc(NC(=O)[C@H](N)CCNC(=O)c5cc(NC(=O)c6cc(NC(=O)c7cc(NC(=O)c8nccn8C)cn7C)cn6C)cn5C)cn4C)cn3C)cn2C)cn1C | Active | 0.00452 | inactive | 30.2 | 30.3 | 12.9 | 0.646 | 0.0015 | 0.524 | inactive | 0.0252 | inactive | inactive | > 100 | Active | inactive | > 100 | 29.4 | 0.0206 | 43.9 | GI50 [21]: 41.9 µM
CN(C)CCCNC(=O)c1cc(NC(=O)c2cc(NC(=O)c3cc(NC(=O)c4cc(NC(=O)[C@@H](CCNC(=O)c5cc(NC(=O)c6cc(NC(=O)c7nc(NC(=O)c8nccn8C)cn7C)cn6C)cn5C)NC(=O)CCCOc5ccc(-c6nc7cc(-c8nc9cc(N%10CCN(C)CC%10)ccc9[nH]8)ccc7[nH]6)cc5)cn4C)cn3C)cn2C)cn1C |  | 0.263 |  |  |  |  | 0.091 | 0.335 | 0.088 |  |  |  |  |  |  | inactive |  |  |  |  | 
CN(C)CCCNC(=O)c1cc(NC(=O)c2nc(NC(=O)c3cc(NC(=O)c4cc(NC(=O)[C@@H](CCNC(=O)c5cc(NC(=O)c6cc(NC(=O)c7cc(NC(=O)c8nccn8C)cn7C)cn6C)cn5C)NC(=O)CCCOc5ccc(-c6nc7cc(-c8nc9cc(N%10CCN(C)CC%10)ccc9[nH]8)ccc7[nH]6)cc5)cn4C)cn3C)cn2C)cn1C | Active | 0.0129 | Dose-dependent effect | 9.42 | 25 | 4.02 | 0.583 | 0.0228 | 0.412 | Active | 0.747 | Dose-dependent effect | inactive | > 100 | Active | Active | > 100 | 8 | 0.187 | 24.5 | Activity [22]: Active; Activity [23]: Non-Toxic; inhibition [24]: Active; inhibition [25]: Active; inhibition [26]: Active; inhibition [27]: Active; GI50 [21]: 22.2 µM
